Measured values reported in ChEMBL document CHEMBL1123671, “1-Aryl-2-(aminomethyl)cyclopropanecarboxylic acid derivatives. A new series of potential antidepressants” (J Med Chem, 1987).

How the values were obtained:
Mus musculus [1] = assay: Ability to kill 50% of the animals (administered orally), after sublethal dose of yohimbine (25 mg/Kg) when given subcutaneously.; type: functional
[2] = Ability to kill 50% of the animals after 24h, when administered perorally; type: ADME, organism-based; details: mouse, in vivo, po
Mus musculus [3] = species on record: Mus musculus; assay: % increase of the diameter of the test pupil (% mydriasis) in comparison with that of the control pupil.; type: functional, organism-based
Method in brief: (§1)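 One drop (0.1 mL) of a 1% aqueous solution instilled into the left eye of 10 mice; right eye as untreated control. Both pupil diameters measured by ocular micrometer; mean mydriasis given as percent increase of test pupil diameter over control pupil.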

Mus musculus [4] = assay: Antagonism of tetrabenazine-induced ptosis in mice was evaluated after oral administration; type: functional
Method in brief: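 Mice dosed orally at various doses (highest 30 mg/kg) 30 min before tetrabenazine 40 mg/kg ip. Blepharoptosis scored 0–2 thirty minutes after tetrabenazine. Group score sums expressed as percentage.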

Mus musculus [5] = assay: Potentiation of 5-hydroxytryptophan-induced head twitch in mice after oral administration; type: functional
Mus musculus [6] = species on record: Mus musculus; assay: Percent increase of the diameter of the test pupil (% mydriasis) in comparison with that of the control pupil.; type: functional; method in brief: as §1
Mus musculus [7] = assay: Compound was tested for its ability to kill 50% of the animals after 24h, when administered perorally; type: functional; details: po

CCN(CC)C(=O)[C@]1(c2ccccc2)C[C@@H]1CN.Cl [1R,2S-MILNACIPRAN HYDROCHLORIDE]
ED50 (Mus musculus [1]): > 100 mg/kg
LD50 at 24 h [2]: 562 mg/kg
Mydriasis (Mus musculus [3]): Not significant
ED50 (Mus musculus [4]): > 30 mg/kg
ED50 (Mus musculus [5]): > 100 mg/kg

COC(=O)[C@@]1(c2ccccc2)CC1CN(C)C.Cl (stereo not given in full)
ED50 (Mus musculus [1]): 29 mg/kg
LD50 at 24 h [2]: 750 mg/kg
Mydriasis (Mus musculus [6]): 60%
ED50 (Mus musculus [4]): 30 mg/kg

CCOC(=O)[C@@]1(c2ccc(Cl)cc2)CC1CN(C)C.Cl (stereo not given in full)
ED50 (Mus musculus [1]): 2 mg/kg
LD50 at 24 h [2]: 422 mg/kg
Mydriasis (Mus musculus [6]): 24%
ED50 (Mus musculus [4]): 6 mg/kg
ED50 (Mus musculus [5]): 35 mg/kg

CCOC(=O)[C@@]1(c2ccccc2)CC1CN(CCO)CCO.O=C(O)/C=C\C(=O)O (stereo not given in full)
ED50 (Mus musculus [1]): > 100 mg/kg
LD50 at 24 h [2]: > 1000 mg/kg
Mydriasis (Mus musculus [3]): Not significant

CNCCCN1c2ccccc2CCc2ccccc21 [DESIPRAMINE]
ED50 (Mus musculus [1]): 2 mg/kg
LD50 at 24 h [2]: 572 mg/kg
Mydriasis (Mus musculus [6]): 46%
ED50 (Mus musculus [4]): 3 mg/kg
ED50 (Mus musculus [5]): > 100 mg/kg

CC(C)OC(=O)[C@@]1(c2ccc(Cl)cc2)CC1CN.Cl (stereo not given in full)
ED50 (Mus musculus [1]): 2 mg/kg
LD50 at 24 h [2]: 255 mg/kg
Mydriasis (Mus musculus [6]): 23%
ED50 (Mus musculus [4]): 8 mg/kg
ED50 (Mus musculus [5]): 50 mg/kg

CCOC(=O)[C@@]1(c2ccccc2)CC1CN(C)CCc1ccccc1.Cl (stereo not given in full)
ED50 (Mus musculus [1]): 15 mg/kg
LD50 at 24 h [2]: 1000 mg/kg
Mydriasis (Mus musculus [6]): 30%
ED50 (Mus musculus [4]): > 30 mg/kg
ED50 (Mus musculus [5]): > 30 mg/kg

Cl.NCC1C[C@@]1(C(=O)O)c1ccccc1 (stereo not given in full)
ED50 (Mus musculus [1]): > 100 mg/kg
LD50 at 24 h [2]: > 1000 mg/kg
Mydriasis (Mus musculus [3]): Not significant
ED50 (Mus musculus [4]): > 30 mg/kg
ED50 (Mus musculus [5]): > 100 mg/kg

CC(C)OC(=O)[C@@]1(c2ccccc2)CC1CN(C)C.Cl (stereo not given in full)
ED50 (Mus musculus [1]): 18 mg/kg
LD50 at 24 h [2]: 422 mg/kg
Mydriasis (Mus musculus [6]): 73%
ED50 (Mus musculus [4]): 7 mg/kg

CCN(CC)C(=O)[C@]1(c2ccc(F)cc2)CC1CN.Cl (stereo not given in full)
ED50 (Mus musculus [1]): 5 mg/kg
LD50 at 24 h [2]: 422 mg/kg
Mydriasis (Mus musculus [3]): Not significant
ED50 (Mus musculus [4]): 10 mg/kg
ED50 (Mus musculus [5]): 50 mg/kg

CCNC(=O)[C@@]1(c2ccccc2)CC1CN.O=C(O)C(=O)O (stereo not given in full)
ED50 (Mus musculus [1]): 19 mg/kg
LD50 at 24 h [2]: 316 mg/kg
Mydriasis (Mus musculus [3]): Not significant
ED50 (Mus musculus [4]): > 30 mg/kg
ED50 (Mus musculus [5]): > 100 mg/kg

CCCCCCN(CCCCCC)C(=O)[C@@]1(c2ccccc2)CC1CN.O=C(O)C(=O)O (stereo not given in full)
ED50 (Mus musculus [1]): > 100 mg/kg
LD50 (Mus musculus [7]): > 1000 mg/kg
Mydriasis (Mus musculus [3]): Not significant
ED50 (Mus musculus [4]): > 30 mg/kg
ED50 (Mus musculus [5]): > 1000 mg/kg

CC(C)OC(=O)[C@@]1(c2ccccc2)CC1CN.Cl (stereo not given in full)
ED50 (Mus musculus [1]): 18 mg/kg
LD50 at 24 h [2]: 100 mg/kg
Mydriasis (Mus musculus [6]): 20%
ED50 (Mus musculus [5]): 54 mg/kg

CCCN(CCC)C(=O)[C@@]1(c2ccccc2)CC1CN.O=C(O)C(=O)O (stereo not given in full)
ED50 (Mus musculus [1]): 9 mg/kg
LD50 at 24 h [2]: 100 mg/kg
Mydriasis (Mus musculus [6]): 27%
ED50 (Mus musculus [4]): 5.5 mg/kg

CCOC(=O)[C@@]1(c2ccccc2)CC1CN(C(C)C)C(C)C.O=C(O)/C=C\C(=O)O (stereo not given in full)
ED50 (Mus musculus [1]): 70 mg/kg
LD50 at 24 h [2]: 750 mg/kg
Mydriasis (Mus musculus [6]): 49%

CCOC(=O)[C@@]1(c2ccccc2)CC1CN1CCCC1.Cl (stereo not given in full)
ED50 (Mus musculus [1]): > 100 mg/kg
LD50 at 24 h [2]: 562 mg/kg
Mydriasis (Mus musculus [6]): 53%

CCCCN(C)CC1C[C@@]1(C(=O)OCC)c1ccccc1.Cl (stereo not given in full)
ED50 (Mus musculus [1]): 27 mg/kg
LD50 at 24 h [2]: 255 mg/kg
Mydriasis (Mus musculus [6]): 61%

CN(C)CCCN1c2ccccc2CCc2ccc(Cl)cc21 [CLOMIPRAMINE]
ED50 (Mus musculus [1]): 5 mg/kg
LD50 at 24 h [2]: 556 mg/kg
Mydriasis (Mus musculus [6]): 38%
ED50 (Mus musculus [4]): 9 mg/kg
ED50 (Mus musculus [5]): 37 mg/kg

CC(C)N(C(=O)[C@@]1(c2ccccc2)CC1CN)C(C)C.Cl (stereo not given in full)
ED50 (Mus musculus [1]): 15 mg/kg
LD50 at 24 h [2]: 100 mg/kg
Mydriasis (Mus musculus [3]): Not significant
ED50 (Mus musculus [4]): 30 mg/kg
ED50 (Mus musculus [5]): > 30 mg/kg

CCOC(=O)[C@@]1(c2ccccc2)CC1CN(C)C.Cl (stereo not given in full)
ED50 (Mus musculus [1]): 10 mg/kg
LD50 at 24 h [2]: > 1000 mg/kg
Mydriasis (Mus musculus [6]): 40%
ED50 (Mus musculus [4]): 1.4 mg/kg

CCOC(=O)[C@@]1(c2ccccc2)CC1CN.Cl (stereo not given in full)
ED50 (Mus musculus [1]): 100 mg/kg
LD50 at 24 h [2]: 316 mg/kg
Mydriasis (Mus musculus [6]): 33%
ED50 (Mus musculus [4]): 30 mg/kg
ED50 (Mus musculus [5]): 73 mg/kg

CCN(CC)C(=O)[C@@]1(c2ccccc2)CC1CNC.O=C(O)C(=O)O (stereo not given in full)
ED50 (Mus musculus [1]): 4 mg/kg
LD50 at 24 h [2]: 316 mg/kg
Mydriasis (Mus musculus [3]): Not significant
ED50 (Mus musculus [4]): 13 mg/kg
ED50 (Mus musculus [5]): > 100 mg/kg

CCOC(=O)[C@@]1(c2ccc(F)cc2)CC1CN(C)C.Cl (stereo not given in full)
ED50 (Mus musculus [1]): 12 mg/kg
LD50 at 24 h [2]: 562 mg/kg
Mydriasis (Mus musculus [6]): 76%
ED50 (Mus musculus [4]): 8 mg/kg

NCC1C[C@@]1(C(=O)N1CCCC1)c1ccccc1.O=C(O)C(=O)O (stereo not given in full)
ED50 (Mus musculus [1]): 48 mg/kg
LD50 at 24 h [2]: 562 mg/kg
Mydriasis (Mus musculus [6]): 12%
ED50 (Mus musculus [4]): 20 mg/kg
ED50 (Mus musculus [5]): > 100 mg/kg

CCOC(=O)[C@@]1(c2ccccc2)CC1CNC.Cl (stereo not given in full)
ED50 (Mus musculus [1]): 30 mg/kg
LD50 at 24 h [2]: 562 mg/kg
Mydriasis (Mus musculus [6]): 62%

CCOC(=O)[C@@]1(c2ccc(OC)cc2)CC1CN(C)C.Cl (stereo not given in full)
ED50 (Mus musculus [1]): > 30 mg/kg
LD50 at 24 h [2]: 562 mg/kg
Mydriasis (Mus musculus [6]): 38%

CCOC(=O)[C@@]1(c2ccccc2)CC1CN(C)CCO.O=C(O)/C=C/C(=O)O (stereo not given in full)
ED50 (Mus musculus [1]): 56 mg/kg
LD50 at 24 h [2]: > 1000 mg/kg
Mydriasis (Mus musculus [6]): 23%

C=CCOC(=O)[C@@]1(c2ccccc2)CC1CN(C)C.O=C(O)/C=C/C(=O)O (stereo not given in full)
ED50 (Mus musculus [1]): 16 mg/kg
LD50 at 24 h [2]: 1000 mg/kg
Mydriasis (Mus musculus [6]): 44%

CCN(CC)C(=O)[C@]1(c2cccc(Cl)c2)CC1CN.Cl (stereo not given in full)
ED50 (Mus musculus [1]): 3 mg/kg
LD50 at 24 h [2]: 100 mg/kg
Mydriasis (Mus musculus [3]): Not significant
ED50 (Mus musculus [4]): 0.9 mg/kg
ED50 (Mus musculus [5]): > 10 mg/kg

Cc1ccc([C@]2(C(=O)OC(C)C)CC2CN)cc1.Cl (stereo not given in full)
ED50 (Mus musculus [1]): 30 mg/kg
LD50 at 24 h [2]: 1000 mg/kg
Mydriasis (Mus musculus [3]): Not significant
ED50 (Mus musculus [4]): 17 mg/kg
ED50 (Mus musculus [5]): 100 mg/kg

CN(C)CCCN1c2ccccc2CCc2ccccc21 [IMIPRAMINE]
ED50 (Mus musculus [1]): 7 mg/kg
Mydriasis (Mus musculus [6]): 61%
ED50 (Mus musculus [4]): 5 mg/kg
ED50 (Mus musculus [5]): 60 mg/kg

CCN(CC)C(=O)[C@]1(c2ccc(Cl)cc2)CC1CN.Cl (stereo not given in full)
ED50 (Mus musculus [1]): 3 mg/kg
LD50 at 24 h [2]: 422 mg/kg
Mydriasis (Mus musculus [6]): 11%
ED50 (Mus musculus [4]): 9 mg/kg
ED50 (Mus musculus [5]): > 100 mg/kg

CCN(CC)C(=O)[C@]1(c2ccccc2)C[C@H]1CN.Cl
ED50 (Mus musculus [1]): 0.5 mg/kg
LD50 at 24 h [2]: 237 mg/kg
Mydriasis (Mus musculus [3]): Not significant
ED50 (Mus musculus [4]): 0.5 mg/kg
ED50 (Mus musculus [5]): > 100 mg/kg

CCCOC(=O)[C@@]1(c2ccccc2)CC1CN(C)C.O=C(O)/C=C/C(=O)O (stereo not given in full)
ED50 (Mus musculus [1]): 25 mg/kg
LD50 at 24 h [2]: 562 mg/kg
Mydriasis (Mus musculus [6]): 55%
ED50 (Mus musculus [4]): 30 mg/kg
ED50 (Mus musculus [5]): > 100 mg/kg

CCCCN(CCCC)C(=O)[C@@]1(c2ccccc2)CC1CN.O=C(O)C(=O)O (stereo not given in full)
ED50 (Mus musculus [1]): > 100 mg/kg
LD50 at 24 h [2]: 562 mg/kg
Mydriasis (Mus musculus [3]): Not significant
ED50 (Mus musculus [4]): > 30 mg/kg
ED50 (Mus musculus [5]): > 100 mg/kg

CCOC(=O)[C@@]1(c2ccccc2)CC1CNCc1ccccc1.Cl (stereo not given in full)
ED50 (Mus musculus [1]): > 30 mg/kg
LD50 at 24 h [2]: 316 mg/kg
Mydriasis (Mus musculus [6]): 16%
